Source: paper PMC12591375 (British journal of pharmacology, 2022)
Read-outs that look alike come from different tables or passages of the source. Marks after values point to notes of the source that are not given here.

Experiments:
CB2 D351A/D354A [1] = target: T1, CB2 D351A/D354A (Homo sapiens, UniProt P34972, D351A/D354A/Q63R); experiment: β-arrestin 2 translocation BRET assay, CB2 D351A/D354A mutant; type: cell-based; conditions: for Span, β-arrestin 2 translocation, CB2 D351A/D354A: HEK 293 cells
T1 sequence (P34972 whole entry Q63R/D351A/D354A): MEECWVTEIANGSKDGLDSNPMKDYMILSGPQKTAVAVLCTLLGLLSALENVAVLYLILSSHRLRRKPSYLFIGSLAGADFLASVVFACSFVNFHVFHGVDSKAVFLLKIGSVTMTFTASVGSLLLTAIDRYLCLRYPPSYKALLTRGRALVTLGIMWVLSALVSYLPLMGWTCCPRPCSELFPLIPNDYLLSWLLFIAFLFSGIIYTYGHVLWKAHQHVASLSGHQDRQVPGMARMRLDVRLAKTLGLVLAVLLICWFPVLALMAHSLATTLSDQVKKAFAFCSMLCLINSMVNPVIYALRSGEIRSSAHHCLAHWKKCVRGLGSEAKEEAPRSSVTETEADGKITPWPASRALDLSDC

[2] = target: T2, CB2 D351A/D354A/D356A/D359A (Homo sapiens, UniProt P34972, D351A/D354A/D356A/D359A/Q63R); experiment: G protein dissociation BRET assay, CB2 D351A/D354A/D356A/D359A; type: cell-based; conditions: HEK 293 cells
T2 sequence (P34972 whole entry Q63R/D351A/D354A/D356A/D359A): as the sequence (P34972 whole entry Q63R/D351A/D354A) above, with D356A, D359A counted along it

CB2 D356A/D359A [3] = target: T3, CB2 D356A/D359A (Homo sapiens, UniProt P34972, D356A/D359A/Q63R); experiment: β-arrestin 2 translocation BRET assay, CB2 D356A/D359A mutant; type: cell-based; conditions: for Span, β-arrestin 2 translocation, CB2 D356A/D359A: HEK 293 cells
T3 sequence (P34972 whole entry Q63R/D356A/D359A): as the sequence (P34972 whole entry Q63R/D351A/D354A) above, with A351D, A354D, D356A, D359A counted along it

CB2 D351A/D354A [4] = target: T1, CB2 D351A/D354A; experiment: G protein dissociation BRET assay, CB2 D351A/D354A; type: cell-based
CB2 [5] = target: T4, CB2 (Homo sapiens, UniProt P34972, Q63R); experiment: β-arrestin 1 translocation real-time BRET assay; type: cell-based; conditions: HEK 293 cells
T4 sequence (P34972 whole entry Q63R): as the sequence (P34972 whole entry Q63R/D351A/D354A) above, with A351D, A354D counted along it

Wild-type CB2 = Wild-type CB2 (Homo sapiens, UniProt P34972, Q63R); experiment: G protein dissociation BRET assay, wild-type CB2; type: cell-based
Wild-type CB2, sequence (P34972 whole entry Q63R): as the sequence (P34972 whole entry Q63R/D351A/D354A) above, with A351D, A354D counted along it

CB2 D356A/D359A [6] = target: T3, CB2 D356A/D359A; experiment: G protein dissociation BRET assay, CB2 D356A/D359A; type: cell-based
[7] = target: T2, CB2 D351A/D354A/D356A/D359A; experiment: β-arrestin 2 translocation BRET assay, CB2 D351A/D354A/D356A/D359A mutant; type: cell-based; conditions: for Span, β-arrestin 2 translocation, CB2 D351A/D354A/D356A/D359A: HEK 293 cells
CB2 [8] = target: T4, CB2; experiment: β-arrestin 2 translocation real-time BRET assay, wild-type CB2; type: cell-based; conditions: for Span, β-arrestin 2 translocation to CB2 / Span, β-arrestin 2 translocation, wild-type CB2: HEK 293 cells
endogenous GRK2/3 = type: cell-based, human; conditions: 30-μM compound 101, 30 min
Method in brief: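 HEK 293 cells PEI-transfected with mem-Citrine-SH3, Rluc8-β-arrestin 2, HA-hCB2 and empty vector, then replated on PDL. Equilibrated ~30 min in phenol red-free DMEM with 1 mg/mL fatty acid-free BSA and 10 mM HEPES, then given 30 µM test compound or vehicle for 30 min.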

## CCCCCCC(C)(C)c1ccc([C@@H]2C[C@H](O)CC[C@H]2CCCO)c(O)c1 [CP55940]
CB2 D351A/D354A [1]; coexpression of GRK2
  Span, β-arrestin 2 translocation, CB2 D351A/D354A: 147.34 (2.60) ^* ΔBRET.s
CB2 D351A/D354A [1]; coexpression of GRK3
  Span, β-arrestin 2 translocation, CB2 D351A/D354A: 147.06 (10.88) ΔBRET.s
CB2 D351A/D354A [1]; mock
  Span, β-arrestin 2 translocation, CB2 D351A/D354A: 132.61 (6.99)^◊ ΔBRET.s
  reduction in efficacy of β-arrestin 2 translocation versus wild-type CB2: 41%
[2]; + GRK3
  G protein dissociation at 1 μM CP55940: −267.49 (4.62)^ⱡ ΔBRET.s
[2]; + β-arrestin 2
  G protein dissociation at 1 μM CP55940: −165.31 (10.19)^◊ ΔBRET.s
  G protein dissociation at 1 μM CP55940, % mock: 67.29 (4.02)^◊ % mock
[2]; + β-arrestin 2 + GRK3
  G protein dissociation at 1 μM CP55940: −155.77 (3.82)^◊ ΔBRET.s
[2]; mock
  Span, G protein dissociation: −246.10 (6.75) ^* ΔBRET.s
CB2 D356A/D359A [3]; coexpression of GRK2
  Span, β-arrestin 2 translocation, CB2 D356A/D359A: 161.84 (5.06) ΔBRET.s
CB2 D356A/D359A [3]; coexpression of GRK3
  Span, β-arrestin 2 translocation, CB2 D356A/D359A: 188.04 (8.90) ΔBRET.s
CB2 D356A/D359A [3]; mock
  Span, β-arrestin 2 translocation, CB2 D356A/D359A: 170.18 (6.70)^◊ ΔBRET.s
  reduction in efficacy of β-arrestin 2 translocation versus wild-type CB2: 24%
CB2 D351A/D354A [4]; 1-μM CP55940
  attenuation of G protein dissociation by addition of β-arrestin 2: over 50%
CB2 D351A/D354A [4]; HEK 293 cells, + β-arrestin 2
  G protein dissociation at 1 μM CP55940: −97.62 (4.27) ΔBRET.s
  G protein dissociation at 1 μM CP55940, % mock: 47.86 (1.69) % mock
CB2 D351A/D354A [4]; HEK 293 cells, mock
  Span, G protein dissociation: −204.02 (5.54) ΔBRET.s
CB2 [5]; coexpression of GRK1
  Span, β-arrestin 1 translocation to CB2: 86.32 (2.74) ^* ΔBRET.s
CB2 [5]; coexpression of GRK2
  Span, β-arrestin 1 translocation to CB2: 79.90 (3.34) ^* ΔBRET.s
CB2 [5]; coexpression of GRK3
  Span, β-arrestin 1 translocation to CB2: 79.51 (2.33) ^* ΔBRET.s
CB2 [5]; coexpression of GRK4
  Span, β-arrestin 1 translocation to CB2: 64.47 (1.90) ΔBRET.s
CB2 [5]; coexpression of GRK5
  Span, β-arrestin 1 translocation to CB2: 70.53 (2.52) ΔBRET.s
CB2 [5]; coexpression of GRK6
  Span, β-arrestin 1 translocation to CB2: 66.73 (3.12) ΔBRET.s
CB2 [5]; mock (no GRK)
  Span, β-arrestin 1 translocation to CB2: 63.07 (4.10) ΔBRET.s
Wild-type CB2; 1-μM CP55940
  attenuation of G protein dissociation by addition of β-arrestin 2: over 50%
Wild-type CB2; HEK 293 cells, + GRK3
  G protein dissociation at 1 μM CP55940: −226.64 (5.63) ΔBRET.s
Wild-type CB2; HEK 293 cells, + β-arrestin 2
  G protein dissociation at 1 μM CP55940: −97.47 (3.67) ΔBRET.s
  G protein dissociation at 1 μM CP55940, % mock: 45.28 (2.15) % mock
Wild-type CB2; HEK 293 cells, + β-arrestin 2 + GRK3
  G protein dissociation at 1 μM CP55940: −91.65 (4.04) ΔBRET.s
Wild-type CB2; HEK 293 cells, mock
  Span, G protein dissociation: −216.50 (8.58) ΔBRET.s
CB2 D356A/D359A [6]; 1-μM CP55940
  attenuation of G protein dissociation by addition of β-arrestin 2: over 50%
CB2 D356A/D359A [6]; HEK 293 cells, + β-arrestin 2
  G protein dissociation at 1 μM CP55940: −91.91 (4.94) ΔBRET.s
  G protein dissociation at 1 μM CP55940, % mock: 49.37 (2.63) % mock
CB2 D356A/D359A [6]; HEK 293 cells, mock
  Span, G protein dissociation: −186.32 (4.70) ^* ΔBRET.s
[7]; coexpression of GRK2
  Span, β-arrestin 2 translocation, CB2 D351A/D354A/D356A/D359A: 194.18 (13.37) ^* ΔBRET.s
  increase of β-arrestin 2 translocation response versus mock: 36%
[7]; coexpression of GRK3
  Span, β-arrestin 2 translocation, CB2 D351A/D354A/D356A/D359A: 180.16 (13.23) ^* ΔBRET.s
  increase of β-arrestin 2 translocation response versus mock: 26%
[7]; mock
  Span, β-arrestin 2 translocation, CB2 D351A/D354A/D356A/D359A: 142.57 (8.39)^◊ ΔBRET.s
  reduction of β-arrestin 2 translocation response versus wild-type CB2: 36%
CB2 [8]; coexpression of GRK1, Table 2
  Span, β-arrestin 2 translocation to CB2: 183.2 (11.32) ΔBRET.s
CB2 [8]; coexpression of GRK2, Table 2
  Span, β-arrestin 2 translocation to CB2: 164.3 (16.29) ^* ΔBRET.s
CB2 [8]; coexpression of GRK2, Table 3 (mutant experiments)
  Span, β-arrestin 2 translocation, wild-type CB2: 174.54 (11.90) ^* ΔBRET.s
CB2 [8]; coexpression of GRK3, Table 2
  Span, β-arrestin 2 translocation to CB2: 155.0 (9.91) ^* ΔBRET.s
CB2 [8]; coexpression of GRK3, Table 3 (mutant experiments)
  Span, β-arrestin 2 translocation, wild-type CB2: 210.00 (2.53) ^* ΔBRET.s
CB2 [8]; coexpression of GRK4, Table 2
  Span, β-arrestin 2 translocation to CB2: 176.9 (8.00) ΔBRET.s
CB2 [8]; coexpression of GRK5, Table 2
  Span, β-arrestin 2 translocation to CB2: 156.0 (6.71) ^* ΔBRET.s
CB2 [8]; coexpression of GRK6, Table 2
  Span, β-arrestin 2 translocation to CB2: 160.6 (8.71) ΔBRET.s
CB2 [8]; mock (no GRK), Table 2
  Span, β-arrestin 2 translocation to CB2: 190.2 (12.38) ΔBRET.s
CB2 [8]; mock, Table 3 (mutant experiments)
  Span, β-arrestin 2 translocation, wild-type CB2: 222.91 (6.17) ΔBRET.s
CB2 [8]; coexpression of GRK2, GRK3 and GRK5 versus mock
  lowering of efficacy of β-arrestin 2 translocation by GRK coexpression: 10–20%

## Cn1c(CNc2cccc(C(=O)NCc3ccccc3C(F)(F)F)c2)nnc1-c1ccncc1 [compound 101]
Endogenous GRK2/3; stimulation with 1-μM AMB-FUBINACA
  reduction of β-arrestin 2 translocation to CB2: approximately 15%
Endogenous GRK2/3; stimulation with 10-μM CP55940
  reduction of β-arrestin 2 translocation to CB2: approximately 15%
Endogenous GRK2/3; stimulation with […] 2-AG
  reduction of β-arrestin 2 translocation to CB2: approximately 15%
